Test results published in PMC11044719 (Journal of Enzyme Inhibition and Medicinal Chemistry, 2024).

Legend:
[1] = target: FGFR4 kinase (Homo sapiens, UniProt P22455); experiment: biochemical; assay type: biochemical; conditions: for inhibition at 1 µM: read-out: % inhibition against FGFR4 kinase
[2] = target: FGFR3 (Homo sapiens, UniProt P22607); experiment: In vitro kinase assay; assay type: biochemical; conditions: read-out: % inhibition at 1 μM FGFR3
How it was run: (§1)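 Test compound at 0.1 and 1 μM against each FGFR isoform with ATP at its Km concentration; percent inhibition reported.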

[3] = Metabolic stability assay in human liver microsomes; assay type: in vitro ADME; conditions: pH 7
[4] = Metabolic stability assay in mouse liver microsomes; assay type: in vitro ADME; conditions: pH 7
How it was run: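 Human or mouse liver microsomes (0.5 mg/ml) were pre-incubated 5 min at 37 °C with 1 μM test compound in 0.1 M phosphate buffer, pH 7. NADPH regenerating system was added and the mix incubated 30 min at 37 °C. Acetonitrile with internal standard stopped the reaction. Parent compound was measured by LC-MS/MS, with % remaining at 30 min versus 0 min, in duplicate.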

[5] = target: FGFR1 (Homo sapiens, UniProt P11362); experiment: In vitro kinase assay; assay type: biochemical; conditions: read-out: % inhibition at 1 μM FGFR1
How it was run: as §1

[6] = target: FGFR2 (Homo sapiens, UniProt P21802); experiment: In vitro kinase assay; assay type: biochemical; conditions: read-out: % inhibition at 1 μM FGFR2
How it was run: as §1

Sequence of FGFR4 kinase (P22455 22-802): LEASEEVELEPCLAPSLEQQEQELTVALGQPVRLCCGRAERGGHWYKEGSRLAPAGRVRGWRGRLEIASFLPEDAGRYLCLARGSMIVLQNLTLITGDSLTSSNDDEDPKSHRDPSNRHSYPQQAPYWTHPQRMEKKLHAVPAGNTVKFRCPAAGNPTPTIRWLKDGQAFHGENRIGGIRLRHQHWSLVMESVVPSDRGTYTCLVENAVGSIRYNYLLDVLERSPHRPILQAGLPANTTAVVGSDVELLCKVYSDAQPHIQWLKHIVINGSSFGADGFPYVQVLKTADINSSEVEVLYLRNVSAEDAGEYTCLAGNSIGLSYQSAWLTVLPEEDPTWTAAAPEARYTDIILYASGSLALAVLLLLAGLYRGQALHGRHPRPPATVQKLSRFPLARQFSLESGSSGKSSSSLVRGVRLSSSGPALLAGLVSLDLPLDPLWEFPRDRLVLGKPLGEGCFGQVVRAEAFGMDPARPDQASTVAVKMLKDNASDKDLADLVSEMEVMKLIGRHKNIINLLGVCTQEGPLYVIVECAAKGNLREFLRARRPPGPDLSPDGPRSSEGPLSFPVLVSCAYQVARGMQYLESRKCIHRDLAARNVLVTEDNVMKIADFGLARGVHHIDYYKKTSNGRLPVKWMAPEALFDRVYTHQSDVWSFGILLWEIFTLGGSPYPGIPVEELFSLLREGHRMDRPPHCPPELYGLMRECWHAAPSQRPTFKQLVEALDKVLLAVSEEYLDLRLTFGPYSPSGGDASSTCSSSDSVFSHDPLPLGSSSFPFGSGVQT
Sequence of FGFR3 (P22607 23-806): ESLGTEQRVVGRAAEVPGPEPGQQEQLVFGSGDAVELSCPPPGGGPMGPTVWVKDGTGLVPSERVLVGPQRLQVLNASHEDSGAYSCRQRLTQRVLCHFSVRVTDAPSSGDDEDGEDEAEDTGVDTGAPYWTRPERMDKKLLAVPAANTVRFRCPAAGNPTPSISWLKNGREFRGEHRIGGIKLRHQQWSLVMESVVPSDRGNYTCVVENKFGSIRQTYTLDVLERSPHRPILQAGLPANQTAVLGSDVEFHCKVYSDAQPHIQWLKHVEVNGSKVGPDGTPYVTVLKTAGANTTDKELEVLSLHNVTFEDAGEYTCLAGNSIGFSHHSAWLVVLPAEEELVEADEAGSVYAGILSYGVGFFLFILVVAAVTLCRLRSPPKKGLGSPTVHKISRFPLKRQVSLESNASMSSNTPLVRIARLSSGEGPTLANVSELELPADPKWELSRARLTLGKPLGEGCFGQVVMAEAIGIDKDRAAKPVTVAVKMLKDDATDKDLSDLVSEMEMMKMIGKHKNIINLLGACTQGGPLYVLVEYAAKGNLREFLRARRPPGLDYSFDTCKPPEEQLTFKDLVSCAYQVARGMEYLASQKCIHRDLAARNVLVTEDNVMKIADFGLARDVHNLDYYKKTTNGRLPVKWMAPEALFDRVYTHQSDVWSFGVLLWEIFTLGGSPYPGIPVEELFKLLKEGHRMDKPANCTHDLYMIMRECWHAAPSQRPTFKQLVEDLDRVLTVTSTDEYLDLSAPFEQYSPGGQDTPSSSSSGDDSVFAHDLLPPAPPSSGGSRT
Sequence of FGFR1 (P11362 22-822): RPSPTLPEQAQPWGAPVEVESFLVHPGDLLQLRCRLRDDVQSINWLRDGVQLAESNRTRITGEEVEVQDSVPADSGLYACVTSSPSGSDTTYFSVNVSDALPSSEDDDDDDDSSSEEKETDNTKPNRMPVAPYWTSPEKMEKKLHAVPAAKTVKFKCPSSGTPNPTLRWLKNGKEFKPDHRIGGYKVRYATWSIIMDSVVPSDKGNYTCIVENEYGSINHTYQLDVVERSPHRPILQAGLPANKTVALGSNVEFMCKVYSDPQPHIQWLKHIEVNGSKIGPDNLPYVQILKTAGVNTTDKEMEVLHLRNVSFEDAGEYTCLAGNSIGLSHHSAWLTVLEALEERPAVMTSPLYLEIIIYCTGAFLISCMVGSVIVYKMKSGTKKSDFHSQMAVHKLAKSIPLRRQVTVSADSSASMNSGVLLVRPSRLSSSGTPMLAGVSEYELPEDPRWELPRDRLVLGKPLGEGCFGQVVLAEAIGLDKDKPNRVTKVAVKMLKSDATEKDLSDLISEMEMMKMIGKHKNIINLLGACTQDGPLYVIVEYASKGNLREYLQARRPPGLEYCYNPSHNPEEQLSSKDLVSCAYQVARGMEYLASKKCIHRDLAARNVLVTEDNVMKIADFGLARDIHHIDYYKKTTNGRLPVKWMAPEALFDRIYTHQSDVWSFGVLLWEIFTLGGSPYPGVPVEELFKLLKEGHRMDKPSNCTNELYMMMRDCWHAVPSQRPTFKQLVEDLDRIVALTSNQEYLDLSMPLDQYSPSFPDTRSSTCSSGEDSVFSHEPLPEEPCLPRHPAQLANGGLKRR
Sequence of FGFR2 (P21802 22-821): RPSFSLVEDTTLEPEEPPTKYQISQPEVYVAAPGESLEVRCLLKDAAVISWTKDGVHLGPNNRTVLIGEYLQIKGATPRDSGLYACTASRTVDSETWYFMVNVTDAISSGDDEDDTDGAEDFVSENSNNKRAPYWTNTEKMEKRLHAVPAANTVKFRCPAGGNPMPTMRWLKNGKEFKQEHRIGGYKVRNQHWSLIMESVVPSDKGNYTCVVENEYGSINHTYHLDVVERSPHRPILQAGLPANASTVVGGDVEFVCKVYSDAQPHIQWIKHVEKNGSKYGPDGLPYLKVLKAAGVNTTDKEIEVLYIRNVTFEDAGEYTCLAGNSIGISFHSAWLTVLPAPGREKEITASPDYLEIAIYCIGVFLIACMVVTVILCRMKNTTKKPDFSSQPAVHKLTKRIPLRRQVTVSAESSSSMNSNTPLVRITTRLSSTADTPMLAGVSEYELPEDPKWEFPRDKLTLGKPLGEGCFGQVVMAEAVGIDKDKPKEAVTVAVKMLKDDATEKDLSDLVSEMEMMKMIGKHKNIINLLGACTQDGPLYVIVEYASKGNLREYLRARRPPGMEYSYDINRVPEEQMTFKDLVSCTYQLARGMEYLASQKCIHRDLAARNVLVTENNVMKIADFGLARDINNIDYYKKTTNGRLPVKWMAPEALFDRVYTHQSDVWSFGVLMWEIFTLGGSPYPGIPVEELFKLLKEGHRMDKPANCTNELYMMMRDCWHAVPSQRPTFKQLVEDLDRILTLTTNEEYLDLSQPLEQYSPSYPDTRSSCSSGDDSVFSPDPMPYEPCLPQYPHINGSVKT

Row | inhibition at 1 µM [1] | Structure (SMILES) | other results
1 | 21% | C=CC(=O)Nc1ccccc1C(=O)Nc1cccnn1 [2a, 2-Acrylamido-N-(pyridazin-3-yl)benzamide] | –
2 | 9% | C=CC(=O)Nc1ccccc1C(=O)Nc1ccccn1 [2b, 2-Acrylamido-N-(pyridin-2-yl)benzamide] | –
3 | 7% | C=CC(=O)Nc1ccccc1C(=O)Nc1cccnc1 [2c, 2-Acrylamido-N-(pyridin-3-yl)benzamide] | –
4 | 6% | C=CC(=O)Nc1ccccc1C(=O)Nc1ncccn1 [2d, 2-Acrylamido-N-(pyrimidin-2-yl)benzamide] | –
5 | 12% | C=CC(=O)Nc1ccccc1C(=O)Nc1ccncn1 [2e, 2-Acrylamido-N-(pyrimidin-4-yl)benzamide] | –
6 | 9% | C=CC(=O)Nc1ccccc1C(=O)Nc1cnccn1 [2f, 2-Acrylamido-N-(pyrazin-2-yl)benzamide] | –
7 | 30% | C=CC(=O)Nc1ccccc1C(=O)Nc1ccc(Cl)nn1 [2g, 2-Acrylamido-N-(6-chloropyridazin-3-yl)benzamide] | –
8 | 44% | C#Cc1ccc(NC(=O)c2ccccc2NC(=O)C=C)cn1 [2h, 2-Acrylamido-N-(6-ethynylpyridin-3-yl)benzamide] | –
9 | 49% | C#Cc1ccc(NC(=O)c2ccccc2NC(=O)C=C)nn1 [2i, 2-Acrylamido-N-(6-ethynylpyridazin-3-yl)benzamide] | –
10 | 5% | C=CC(=O)Nc1ccccc1C(=O)Nc1cc(C)on1 [2j, 2-Acrylamido-N-(5-methylisoxazol-3-yl)benzamide] | –
11 | 4% | C=CC(=O)Nc1ccccc1C(=O)Nc1n[nH]c2ccccc12 [2k, 2-Acrylamido-N-(1H-indazol-3-yl)benzamide] | –
12 | 0% | C=CC(=O)Nc1ccccc1C(=O)Nc1ncnc2ccccc12 [2l, 2-Acrylamido-N-(quinazolin-4-yl)benzamide] | –
13 | 10% | C=CC(=O)Nc1ccccc1C(=O)Nc1ccc(C#CCN(C)C)nn1 [4a, 2-Acrylamido-N-(6–(3-(dimethylamino)prop-1-yn-1-yl)pyridazin-3-yl)benzamide] | –
14 | 47% | C=CC(=O)Nc1ccccc1C(=O)Nc1ccc(C#CCOC)nn1 [4b, 2-Acrylamido-N-(6–(3-methoxyprop-1-yn-1-yl)pyridazin-3-yl)benzamide] | –
15 | 97% | C=CC(=O)Nc1ccccc1C(=O)Nc1ccc(C#Cc2ccc(OC)cc2)nn1 [4c, 2-Acrylamido-N-(6-((4-methoxyphenyl)ethynyl)pyridazin-3-yl)benzamide] | inhibition at 1 µM [2]: 0%; remaining at 0.5 h, 1 μM [3]: 7.5%; remaining at 0.5 h, 1 μM [4]: 25.2%; IC50 [1]: 33 nM; fold more potent than staurosporin (IC50) [1]: 5 fold; fold improvement of IC50 compared to that of other derivatives ([1]; FGFR4 IC50 compared with other derivatives of Table 3): ~10 fold
16 | 86% | C=CC(=O)Nc1ccccc1C(=O)Nc1ccc(C#Cc2cccc(OC)c2)nn1 [4d, 2-Acrylamido-N-(6-((3-methoxyphenyl)ethynyl)pyridazin-3-yl)benzamide] | IC50 [1]: 424 nM

Row | inhibition at 1 µM [1] | Structure (SMILES) | other results
17 | 42% | C=CC(=O)Nc1ccccc1C(=O)Nc1ccc(C#Cc2ccccc2OC)nn1 [4e, 2-Acrylamido-N-(6-((2-methoxyphenyl)ethynyl)pyridazin-3-yl)benzamide] | –
18 | 80% | C=CC(=O)Nc1ccccc1C(=O)Nc1ccc(C#Cc2cc(OC)cc(OC)c2)nn1 [4f, 2-Acrylamido-N-(6-((3,5-dimethoxyphenyl)ethynyl)pyridazin-3-yl)benzamide] | –
19 | 59% | C=CC(=O)Nc1ccccc1C(=O)Nc1ccc(C#Cc2cccc(N(C)C)c2)nn1 [4g, 2-Acrylamido-N-(6-((3-(dimethylamino)phenyl)ethynyl)pyridazin-3-yl)benzamide] | –
20 | 92% | C=CC(=O)Nc1ccccc1C(=O)Nc1ccc(C#Cc2ccc(N(C)C)cc2)nn1 [4h, 2-Acrylamido-N-(6-((4-(dimethylamino)phenyl)ethynyl)pyridazin-3-yl)benzamide] | –
21 | 91% | C=CC(=O)Nc1ccccc1C(=O)Nc1ccc(C#Cc2ccccc2)nn1 [4i, 2-Acrylamido-N-(6-(phenylethynyl)pyridazin-3-yl)benzamide] | IC50 [1]: 235 nM
22 | 13% | C=CC(=O)Nc1ccccc1C(=O)Nc1ccc(C#Cc2cccnc2)nn1 [4j, 2-Acrylamido-N-(6-(pyridin-3-ylethynyl)pyridazin-3-yl)benzamide] | –
23 | 25% | C=CC(=O)Nc1ccccc1C(=O)Nc1ccc(C#CC2CCCCC2)nn1 [4k, 2-Acrylamido-N-(6-(cyclohexylethynyl)pyridazin-3-yl)benzamide] | –
24 | 17% | C=CC(=O)Nc1ccccc1C(=O)Nc1ccc(C#Cc2cccc3ccccc23)nn1 [4l, 2-Acrylamido-N-(6-(naphthalen-1-ylethynyl)pyridazin-3-yl)benzamide] | –
25 | 37% | C=CC(=O)Nc1ccccc1C(=O)Nc1ccc(C#CCOc2cccc(OC)c2)nn1 [4m, 2-Acrylamido-N-(6–(3-(3-methoxyphenoxy)prop-1-yn-1-yl)pyridazin-3-yl)benzamide] | –
26 | 7% | C=CC(=O)Nc1ccccc1C(=O)Nc1ccc(Oc2cccc(OC)c2)nn1 [4n, 2-Acrylamido-N-(6–(3-methoxyphenoxy)pyridazin-3-yl)benzamide] | –
27 | 39% | C=CC(=O)Nc1ccccc1C(=O)Nc1ccc(-c2cccc(OC)c2)nn1 [4o, 2-Acrylamido-N-(6–(3-methoxyphenyl)pyridazin-3-yl)benzamide] | –
28 | 26% | C=CC(=O)Nc1ccccc1C(=O)Nc1ccc(CCc2cccc(OC)c2)nn1 [4p, 2-Acrylamido-N-(6–(3-methoxyphenethyl)pyridazin-3-yl)benzamide] | –
29 | 13% | C=CC(=O)Nc1ccccc1C(=O)Nc1ccc(CCc2cccc(N(C)C)c2)nn1 [4q, 2-Acrylamido-N-(6–(3-(dimethylamino)phenethyl)pyridazin-3-yl)benzamide] | –
30 | 92% | C=CC(=O)Nc1ccccc1C(=O)Nc1ccc(C#Cc2ccc3c(c2)OCO3)nn1 [4s, 2-Acrylamido-N-(6–(2-(1,3-benzodioxol-5-yl)ethynyl)pyridazin-3-yl)benzamide] | remaining at 0.5 h, 1 μM [3]: 62.1%; remaining at 0.5 h, 1 μM [4]: 53.9%; IC50 [1]: 319 nM
31 | 0% | CCC(=O)Nc1ccccc1C(=O)Nc1ccc(C#Cc2ccc(OC)cc2)nn1 [4t, N-[6-[2–(4-methoxyphenyl)ethynyl]pyridazin-3-yl]-2-(propanoylamino)benzamide] | –
32 | 97% | C=CC(=O)N[C@H]1CCOC[C@H]1Nc1ncc2cc(-c3c(Cl)c(OC)cc(OC)c3Cl)ccc2n1 [BLU554, fisogatinib, reference compound] | inhibition at 1 µM [2]: 10%; inhibition at 1 µM [5]: 29%; inhibition at 1 µM [6]: 11%
